Results published in ChEMBL document CHEMBL3046951, “Volatile constituents from the leaves of Callicarpa japonica Thunb. and their antibacterial activities” (2004).

Tests used:
Type in all cases: functional
[1] = test system: Listeria monocytogenes; test: Antimicrobial activity against Listeria monocytogenes ATCC 19111 assessed as growth inhibition rate at 25.52 mg/l after 72 hr by spectrophotometry; details: ATCC 19111, 72 h, read-out: GI
How it was run: (§1)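 L. monocytogenes was grown at 30 °C in tryptic soy broth, subcultured for 18 h, and exposed to pure volatile compounds (>95% purity). Growth was followed by Bioscreen C optical density every 24 h for 72 h against a 10% Tween 80 control.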

[2] = test system: Bacillus cereus; test: Antimicrobial activity against Bacillus cereus ATCC 11778 assessed as growth inhibition rate at 135.68 mg/l after 72 hr by spectrophotometry; details: ATCC 11778, 72 h, read-out: GI
How it was run: (§2)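 Pure volatile compounds (purity >95%; one at 90%) were tested against B. cereus ATCC 11778. The strain was grown at 30 °C in nutrient broth for 24 h, then subcultured for 18 h. Optical density was read in a Bioscreen C every 24 h for 72 h, with 10% Tween 80 as the control.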

[3] = test system: Staphylococcus aureus; test: Antimicrobial activity against Staphylococcus aureus ATCC 25923 assessed as growth inhibition rate at 25.52 mg/l after 72 hr by spectrophotometry; details: ATCC 25923, 72 h, read-out: GI
[4] = test system: Bacillus cereus; test: Antimicrobial activity against Bacillus cereus ATCC 11778 assessed as growth inhibition rate at 678.64 mg/l after 72 hr by spectrophotometry; details: ATCC 11778, 72 h, read-out: GI; how it was run: as §2
[5] = test system: Bacillus cereus; test: Antimicrobial activity against Bacillus cereus ATCC 11778 assessed as growth inhibition rate at 25.52 mg/l after 72 hr by spectrophotometry; details: ATCC 11778, 72 h, read-out: GI; how it was run: as §2
[6] = test system: Escherichia coli; test: Antimicrobial activity against Escherichia coli O157:H7 ATCC 43894 assessed as growth inhibition rate at 678.64 mg/l after 72 hr by spectrophotometry; details: O157:H7 ATCC 43894, 72 h, read-out: GI
How it was run: (§3)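 Authentic volatiles (>95% purity; 2,4-heptadienal 90%) tested against 18 h subcultures. Growth media: E. coli O157:H7 and S. aureus in tryptic soy broth at 37 °C; L. monocytogenes in tryptic soy broth at 30 °C; V. parahaemolyticus in tryptic soy broth + 3% NaCl at 37 °C; S. typhimurium in nutrient broth at 30 °C. Bioscreen C OD every 24 h for 72 h versus 10% Tween 80 control.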

[7] = test system: Staphylococcus aureus; test: Antimicrobial activity against Staphylococcus aureus ATCC 25923 assessed as growth inhibition rate at 339.32 mg/l after 72 hr by spectrophotometry; details: ATCC 25923, 72 h, read-out: GI
[8] = test system: Staphylococcus aureus; test: Antimicrobial activity against Staphylococcus aureus ATCC 25923 assessed as growth inhibition rate at 12.48 mg/l after 72 hr by spectrophotometry; details: ATCC 25923, 72 h, read-out: GI
[9] = test system: Bacillus cereus; test: Antimicrobial activity against Bacillus cereus ATCC 11778 assessed as growth inhibition rate at 339.32 mg/l after 72 hr by spectrophotometry; details: ATCC 11778, 72 h, read-out: GI; how it was run: as §2
[10] = test system: Listeria monocytogenes; test: Antimicrobial activity against Listeria monocytogenes ATCC 19111 assessed as growth inhibition rate at 678.64 mg/l after 72 hr by spectrophotometry; details: ATCC 19111, 72 h, read-out: GI
How it was run: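 Pure volatile compounds (>95% purity) tested on Listeria monocytogenes ATCC 19111 in tryptic soy broth at 30 °C. Inoculum: 24 h culture subcultured (0.1 mL into 9.9 mL broth) and grown 18 h. Growth followed by Bioscreen C optical density every 24 h for 72 h against a 10% Tween 80 control.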

[11] = test system: Vibrio parahaemolyticus; test: Antimicrobial activity against Vibrio parahaemolyticus ATCC 33844 assessed as growth inhibition rate at 135.68 mg/l after 72 hr by spectrophotometry; details: ATCC 33844, 72 h, read-out: GI
[12] = test system: Staphylococcus aureus; test: Antimicrobial activity against Staphylococcus aureus ATCC 25923 assessed as growth inhibition rate at 678.64 mg/l after 72 hr by spectrophotometry; details: ATCC 25923, 72 h, read-out: GI
[13] = test system: Vibrio parahaemolyticus; test: Antimicrobial activity against Vibrio parahaemolyticus ATCC 33844 assessed as growth inhibition rate at 67.88 mg/l after 72 hr by spectrophotometry; details: ATCC 33844, 72 h, read-out: GI
[14] = test system: Escherichia coli; test: Antimicrobial activity against Escherichia coli O157:H7 ATCC 43894 assessed as growth inhibition rate at 12.48 mg/l after 72 hr by spectrophotometry; details: O157:H7 ATCC 43894, 72 h, read-out: GI
[15] = test system: Vibrio parahaemolyticus; test: Antimicrobial activity against Vibrio parahaemolyticus ATCC 33844 assessed as growth inhibition rate at 678.64 mg/l after 72 hr by spectrophotometry; details: ATCC 33844, 72 h, read-out: GI
[16] = test system: Vibrio parahaemolyticus; test: Antimicrobial activity against Vibrio parahaemolyticus ATCC 33844 assessed as growth inhibition rate at 25.52 mg/l after 72 hr by spectrophotometry; details: ATCC 33844, 72 h, read-out: GI
[17] = test system: Salmonella typhimurium; test: Antimicrobial activity against Salmonella enterica subsp. enterica serovar Typhimurium ATCC 14028 assessed as growth inhibition rate at 135.68 mg/l after 72 hr by spectrophotometry; details: ATCC 14028, 72 h, read-out: GI
How it was run: (§4)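 Salmonella Typhimurium ATCC 14028 grown in nutrient broth at 30 °C, precultured 24 h, then subcultured 1:100 for 18 h before testing. Single volatile compounds (>95% pure) were added. OD was read every 24 h over 72 h in a Bioscreen C, with 10% Tween 80 as the comparison control.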

[18] = test system: Bacillus cereus; test: Antimicrobial activity against Bacillus cereus ATCC 11778 assessed as growth inhibition rate at 67.88 mg/l after 72 hr by spectrophotometry; details: ATCC 11778, 72 h, read-out: GI; how it was run: as §2
[19] = test system: Salmonella typhimurium; test: Antimicrobial activity against Salmonella enterica subsp. enterica serovar Typhimurium ATCC 14028 assessed as growth inhibition rate at 12.48 mg/l after 72 hr by spectrophotometry; details: ATCC 14028, 72 h, read-out: GI; how it was run: as §4
[20] = test system: Vibrio parahaemolyticus; test: Antimicrobial activity against Vibrio parahaemolyticus ATCC 33844 assessed as growth inhibition rate at 12.48 mg/l after 72 hr by spectrophotometry; details: ATCC 33844, 72 h, read-out: GI
[21] = test system: Listeria monocytogenes; test: Antimicrobial activity against Listeria monocytogenes ATCC 19111 assessed as growth inhibition rate at 339.32 mg/l after 72 hr by spectrophotometry; details: ATCC 19111, 72 h, read-out: GI; how it was run: as §1
[22] = test system: Escherichia coli; test: Antimicrobial activity against Escherichia coli O157:H7 ATCC 43894 assessed as growth inhibition rate at 339.32 mg/l after 72 hr by spectrophotometry; details: O157:H7 ATCC 43894, 72 h, read-out: GI
[23] = test system: Escherichia coli; test: Antimicrobial activity against Escherichia coli O157:H7 ATCC 43894 assessed as growth inhibition rate at 135.68 mg/l after 72 hr by spectrophotometry; details: O157:H7 ATCC 43894, 72 h, read-out: GI
[24] = test system: Staphylococcus aureus; test: Antimicrobial activity against Staphylococcus aureus ATCC 25923 assessed as growth inhibition rate at 135.68 mg/l after 72 hr by spectrophotometry; details: ATCC 25923, 72 h, read-out: GI
[25] = test system: Salmonella typhimurium; test: Antimicrobial activity against Salmonella enterica subsp. enterica serovar Typhimurium ATCC 14028 assessed as growth inhibition rate at 25.52 mg/l after 72 hr by spectrophotometry; details: ATCC 14028, 72 h, read-out: GI; how it was run: as §4
[26] = test system: Salmonella typhimurium; test: Antimicrobial activity against Salmonella enterica subsp. enterica serovar Typhimurium ATCC 14028 assessed as growth inhibition rate at 678.64 mg/l after 72 hr by spectrophotometry; details: ATCC 14028, 72 h, read-out: GI
[27] = test system: Escherichia coli; test: Antimicrobial activity against Escherichia coli O157:H7 ATCC 43894 assessed as growth inhibition rate at 67.88 mg/l after 72 hr by spectrophotometry; details: O157:H7 ATCC 43894, 72 h, read-out: GI; how it was run: as §3
[28] = test system: Salmonella typhimurium; test: Antimicrobial activity against Salmonella enterica subsp. enterica serovar Typhimurium ATCC 14028 assessed as growth inhibition rate at 67.88 mg/l after 72 hr by spectrophotometry; details: ATCC 14028, 72 h, read-out: GI
[29] = test system: Listeria monocytogenes; test: Antimicrobial activity against Listeria monocytogenes ATCC 19111 assessed as growth inhibition rate at 135.68 mg/l after 72 hr by spectrophotometry; details: ATCC 19111, 72 h, read-out: GI; how it was run: as §1
[30] = test system: Staphylococcus aureus; test: Antimicrobial activity against Staphylococcus aureus ATCC 25923 assessed as growth inhibition rate at 67.88 mg/l after 72 hr by spectrophotometry; details: ATCC 25923, 72 h, read-out: GI
[31] = test system: Bacillus cereus; test: Antimicrobial activity against Bacillus cereus ATCC 11778 assessed as growth inhibition rate at 12.48 mg/l after 72 hr by spectrophotometry; details: ATCC 11778, 72 h, read-out: GI; how it was run: as §2
[32] = test system: Listeria monocytogenes; test: Antimicrobial activity against Listeria monocytogenes ATCC 19111 assessed as growth inhibition rate at 12.48 mg/l after 72 hr by spectrophotometry; details: ATCC 19111, 72 h, read-out: GI; how it was run: as §1
[33] = test system: Salmonella typhimurium; test: Antimicrobial activity against Salmonella enterica subsp. enterica serovar Typhimurium ATCC 14028 assessed as growth inhibition rate at 339.32 mg/l after 72 hr by spectrophotometry; details: ATCC 14028, 72 h, read-out: GI; how it was run: as §4
[34] = test system: Vibrio parahaemolyticus; test: Antimicrobial activity against Vibrio parahaemolyticus ATCC 33844 assessed as growth inhibition rate at 339.32 mg/l after 72 hr by spectrophotometry; details: ATCC 33844, 72 h, read-out: GI
[35] = test system: Escherichia coli; test: Antimicrobial activity against Escherichia coli O157:H7 ATCC 43894 assessed as growth inhibition rate at 25.52 mg/l after 72 hr by spectrophotometry; details: O157:H7 ATCC 43894, 72 h, read-out: GI
[36] = test system: Listeria monocytogenes; test: Antimicrobial activity against Listeria monocytogenes ATCC 19111 assessed as growth inhibition rate at 67.88 mg/l after 72 hr by spectrophotometry; details: ATCC 19111, 72 h, read-out: GI; how it was run: as §1

`C=C[C@H](O)CCCCC` was tested, and the inhibition of growth at 25.52 µg/mL [1] was 6.7%, the inhibition of growth at 135.68 µg/mL [2] was 7.6% and the inhibition of growth at 25.52 µg/mL [3] was 6.6%. It also gave an inhibition of growth at 678.64 µg/mL [4] of 90.8%, an inhibition of growth at 25.52 µg/mL [5] of 0% and an inhibition of growth at 678.64 µg/mL [6] of 96.5%. The inhibition of growth at 339.32 µg/mL [7] was 50.2%, the inhibition of growth at 12.48 µg/mL [8] was 3.6% and the inhibition of growth at 339.32 µg/mL [9] was 54.6%. The inhibition of growth at 678.64 µg/mL [10] was 39.8%, the inhibition of growth at 135.68 µg/mL [11] was 21.5% and the inhibition of growth at 678.64 µg/mL [12] was 80.6%. For the same compound, the inhibition of growth at 67.88 µg/mL [13] was 13.5%, the inhibition of growth at 12.48 µg/mL [14] was 8.3% and the inhibition of growth at 678.64 µg/mL [15] was 98.8%. The inhibition of growth at 25.52 µg/mL [16] was 14.3%, the inhibition of growth at 135.68 µg/mL [17] was 25.4% and the inhibition of growth at 67.88 µg/mL [18] was 4.2%. For the same compound, the inhibition of growth at 12.48 µg/mL [19] was 18.2%, the inhibition of growth at 12.48 µg/mL [20] was 11.1% and the inhibition of growth at 339.32 µg/mL [21] was 27.3%. For the same compound, the inhibition of growth at 339.32 µg/mL [22] was 87.2%, the inhibition of growth at 135.68 µg/mL [23] was 8.9% and the inhibition of growth at 135.68 µg/mL [24] was 8.7%. The inhibition of growth at 25.52 µg/mL [25] was 16.7%, the inhibition of growth at 678.64 µg/mL [26] was 98.4% and the inhibition of growth at 67.88 µg/mL [27] was 7.9%. For the same compound, the inhibition of growth at 67.88 µg/mL [28] was 17.7%, the inhibition of growth at 135.68 µg/mL [29] was 8.2% and the inhibition of growth at 67.88 µg/mL [30] was 5.7%. The inhibition of growth at 12.48 µg/mL [31] was 0%, the inhibition of growth at 12.48 µg/mL [32] was 5.4% and the inhibition of growth at 339.32 µg/mL [33] was 79.1%. For the same compound, the inhibition of growth at 339.32 µg/mL [34] was 90.4%, the inhibition of growth at 25.52 µg/mL [35] was 6.3% and the inhibition of growth at 67.88 µg/mL [36] was 5%.
